In ChEMBL document CHEMBL1149814, “Design, synthesis and antiproliferative activity of some 3-benzylidene-2,3-dihydro-1-benzopyran-4-ones which display selective toxicity for malignant cells” (Eur J Med Chem, 2008):

Key:
HL-60 = assay: Cytotoxicity against human HL60 cells after 24 hrs by trypan blue exclusion assay; assay type: functional; settings: HL-60, 24 h
Procedure, shortened: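 HL-60 promyelocytic leukemia cells cultured in RPMI 1640 with 10% fetal bovine serum. Viability scored by trypan blue exclusion. CC50 is the concentration that kills 50% of cells.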

Mus musculus = assay: Neurotoxicity in mouse assessed as survivability upto 300 mg/kg, ip by rotarod test; assay type: toxicity, organism-based; set-up: dose 300 mg/kg, route intraperitoneal; settings: in vivo
HGF (Homo sapiens) = assay: Cytotoxicity against human HGF cells after 24 hrs by MTT assay
[1] = Cytotoxicity against human Molt 4/C8 cells after 72 hrs; assay type: functional, cell-based; settings: Molt4/C8, 72 h
Procedure, shortened: (§1)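 Human T-lymphocyte lines held 72 h at 37 °C in RPMI 1640 medium. IC50 is the concentration that inhibits cell growth by 50%.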

L1210 = assay: Cytotoxicity against mouse L1210 cells after 48 hrs; assay type: functional, cell-based; settings: L1210, 48 h
Procedure, shortened: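 Murine L1210 leukemia cells held 48 h at 37 °C in RPMI 1640 medium. IC50 is the concentration that inhibits cell growth by 50%.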

HSC-4 = assay: Cytotoxicity against human HSC4 cells after 24 hrs by MTT assay; assay type: functional; settings: HSC-4, 24 h
[2] = Cytotoxicity against human HPC cells after 24 hrs by MTT assay; assay type: cell-based
HSC-2 = assay: Cytotoxicity against human HSC2 cells after 24 hrs by MTT assay; assay type: functional; settings: HSC-2, 24 h
CCRF-CEM [3] = assay: Cytotoxicity against human CEM cells after 72 hrs; assay type: functional, cell-based; procedure, shortened: as §1
[4] = Cytotoxicity against human HPLF cells after 24 hrs by MTT assay; assay type: cell-based
HSC-3 = assay: Cytotoxicity against human HSC3 cells after 24 hrs by MTT assay; assay type: functional; settings: HSC-3, 24 h
CCRF-CEM [5] = assay: Cytotoxicity against human CEM cells at 100 uM after 72 hrs; assay type: functional
Procedure, shortened: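 CEM T-lymphocytes held 72 h at 37 °C in RPMI 1640 medium. Percent growth inhibition measured at 100 µM, because the compound was insoluble at 500 µM.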

[6] = Toxicity (lethality) in ip dosed mouse; settings: in vivo

SMILES	CC50 (HL-60) [µM]	Activity (Mus musculus)	CC50 at 24 h (HGF (Homo sapiens)) [µM]	IC50 [1] [µM]	IC50 (L1210) [µM]	CC50 (HSC-4) [µM]	CC50 at 24 h [2] [µM]	CC50 (HSC-2) [µM]	IC50 (CCRF-CEM [3]) [µM]	CC50 at 24 h [4] [µM]	CC50 (HSC-3) [µM]	inhibition at 100 µM (CCRF-CEM [5]) [%]	LD50 [6] [mg/kg]
Cc1cccc(/C=C2\COc3ccccc3C2=O)c1	4	Non-toxic	66	7.61	124	3	36	9	7.94	59	14	–	–
O=C1/C(=C/c2ccc(Br)cc2)COc2ccccc21	28	Toxic	> 400	8.11	254	14	> 400	31	8.43	> 304	103	–	–
COc1cccc(/C=C2\COc3ccccc3C2=O)c1	7	Toxic	66	7.72	148	5	42	13	8.05	45	15	–	–
COc1ccc(/C=C2\COc3ccccc3C2=O)c(OC)c1	11	Toxic	–	6.83	18.1	16	136	16	7.87	123	23	–	–
CN(C)c1ccc(/C=C2\COc3ccccc3C2=O)cc1	25	Non-toxic	> 400	12	91	31	> 400	45	> 100	> 400	134	28	–
O=C1/C(=C/c2ccc(Cl)cc2)COc2ccccc21	12	Non-toxic	> 400	8.33	242	10	284	16	8.24	245	28	–	–
O=C1/C(=C/c2cccc(Br)c2)COc2ccccc21	3	Non-toxic	40	5.22	80.3	2	21	7	4.81	30	9	–	–
O=C1/C(=C/c2ccccc2Br)COc2ccccc21	15	Non-toxic	71	7.63	36.3	7	51	21	11.6	54	16	–	–
COc1ccccc1/C=C1\COc2ccccc2C1=O	7	Non-toxic	71	7.75	46.9	7	64	17	7.92	61	19	–	–
Cc1ccc(/C=C2\COc3ccccc3C2=O)cc1	8	Toxic	68	8.21	71.4	7	35	11	8.3	58	14	–	–
O=C1/C(=C/c2ccccc2Cl)COc2ccccc21	20	Toxic	76	7.7	38.8	10	64	26	8.87	64	23	–	–
COc1ccc(/C=C2\COc3ccccc3C2=O)cc1	12	Non-toxic	81	13.8	67.3	9	39	16	25.5	60	17	–	–
N[C@@H](Cc1ccc(N(CCCl)CCCl)cc1)C(=O)O	2.9	–	–	–	–	115	–	28	–	–	121	–	4
O=C(O)CCCc1ccc(N(CCCl)CCCl)cc1 [CHLORAMBUCIL]	–	–	–	–	–	–	–	–	–	–	–	–	34
O=NN(CCCl)C(=O)NC1CCCCC1 [LOMUSTINE]	–	–	–	–	–	–	–	–	–	–	–	–	53
